According to ChEMBL document CHEMBL4689842, “EUbOPEN Chemogenomics Library wave 1” (2021):

Tested on: HEK-293T
Test: Multiplex assay against HEK293T;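 as to Population Tubulin-Different-Phenotype (%): share of the cells with healthy nuclei that show this phenotype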
Type: toxicity, cell-based
Settings: human
In short: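 Values for tubulin, mitochondrial-mass and membrane-permeability phenotypes are per cents of cells with healthy nuclei. These cells were identified by CellPathfinder machine-learning gating of live cells that had been stained at seeding with Hoechst33342, BioTracker Green Microtubule Cytoskeleton Dye, MitoTracker Red and Annexin V Alexa Fluor 680 and imaged on a CQ1 microscope at 37°C and 5% CO2 after compound addition. The gating first set Hoechst high-intensity objects apart from normal cells, then split normal cells into healthy, pyknosed or fragmented nuclei, and pyknosed cells into mitotic or apoptotic.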

[1] = 12 h, 1 µM, compound concentration 1 uM, replicate 1
[2] = 12 h, 1 µM, compound concentration 1 uM, replicate 2
[3] = 12 h, 10 µM, compound concentration 10 uM, replicate 1
[4] = 12 h, 10 µM, compound concentration 10 uM, replicate 2
[5] = 24 h, 1 µM, compound concentration 1 uM, replicate 1
[6] = 24 h, 1 µM, compound concentration 1 uM, replicate 2
[7] = 24 h, 10 µM, compound concentration 10 uM, replicate 1
[8] = 24 h, 10 µM, compound concentration 10 uM, replicate 2

CC[C@@H]1C(=O)N(C)c2cnc(Nc3ccc(C(=O)NC4CCN(C)CC4)cc3OC)nc2N1C1CCCC1 [BI-2536]
Population Apoptotic (%) [1]: 15% | Population Fragmented Nuclei (%) [1]: 15% | Population Healthy Nuclei (%) [1]: 61% | Population Hoechst High Intensity Objects (%) [1]: 12% | Population Membrane Permeable-Phenotype (%) [1]: 12% | Population Mitochondria Different-Phenotype (%) [1]: 10% | Population Mitotic Cells (%) [1]: 84% | Population Normal (%) [1]: 87% | Population Pyknosed Nuclei (%) [1]: 22% | Population Tubulin-Different-Phenotype (%) [1]: 14% | Total Cell Count [1]: 578 | Population Apoptotic (%) [2]: 12% | Population Fragmented Nuclei (%) [2]: 3% | Population Healthy Nuclei (%) [2]: 82% | Population Hoechst High Intensity Objects (%) [2]: 2% | Population Membrane Permeable-Phenotype (%) [2]: 7% | Population Mitochondria Different-Phenotype (%) [2]: 28% | Population Mitotic Cells (%) [2]: 87% | Population Normal (%) [2]: 97% | Population Pyknosed Nuclei (%) [2]: 13% | Population Tubulin-Different-Phenotype (%) [2]: 41% | Total Cell Count [2]: 1166 | Population Apoptotic (%) [3]: 32% | Population Fragmented Nuclei (%) [3]: 17% | Population Healthy Nuclei (%) [3]: 59% | Population Hoechst High Intensity Objects (%) [3]: 11% | Population Membrane Permeable-Phenotype (%) [3]: 17% | Population Mitochondria Different-Phenotype (%) [3]: 40% | Population Mitotic Cells (%) [3]: 67% | Population Normal (%) [3]: 88% | Population Pyknosed Nuclei (%) [3]: 23% | Population Tubulin-Different-Phenotype (%) [3]: 90% | Total Cell Count [3]: 497 | Population Apoptotic (%) [4]: 12% | Population Fragmented Nuclei (%) [4]: 4% | Population Healthy Nuclei (%) [4]: 81% | Population Hoechst High Intensity Objects (%) [4]: 3% | Population Membrane Permeable-Phenotype (%) [4]: 24% | Population Mitochondria Different-Phenotype (%) [4]: 43% | Population Mitotic Cells (%) [4]: 87% | Population Normal (%) [4]: 96% | Population Pyknosed Nuclei (%) [4]: 13% | Population Tubulin-Different-Phenotype (%) [4]: 98% | Total Cell Count [4]: 911 | Population Apoptotic (%) [5]: 14% | Population Fragmented Nuclei (%) [5]: 14% | Population Healthy Nuclei (%) [5]: 62% | Population Hoechst High Intensity Objects (%) [5]: 12% | Population Membrane Permeable-Phenotype (%) [5]: 5% | Population Mitochondria Different-Phenotype (%) [5]: 12% | Population Mitotic Cells (%) [5]: 85% | Population Normal (%) [5]: 87% | Population Pyknosed Nuclei (%) [5]: 23% | Population Tubulin-Different-Phenotype (%) [5]: 19% | Total Cell Count [5]: 553 | Population Apoptotic (%) [6]: 6% | Population Fragmented Nuclei (%) [6]: 2% | Population Healthy Nuclei (%) [6]: 66% | Population Hoechst High Intensity Objects (%) [6]: 4% | Population Membrane Permeable-Phenotype (%) [6]: 2% | Population Mitochondria Different-Phenotype (%) [6]: 22% | Population Mitotic Cells (%) [6]: 93% | Population Normal (%) [6]: 95% | Population Pyknosed Nuclei (%) [6]: 31% | Population Tubulin-Different-Phenotype (%) [6]: 48% | Total Cell Count [6]: 1114 | Population Apoptotic (%) [7]: 39% | Population Fragmented Nuclei (%) [7]: 17% | Population Healthy Nuclei (%) [7]: 57% | Population Hoechst High Intensity Objects (%) [7]: 12% | Population Membrane Permeable-Phenotype (%) [7]: 7% | Population Mitochondria Different-Phenotype (%) [7]: 80% | Population Mitotic Cells (%) [7]: 60% | Population Normal (%) [7]: 87% | Population Pyknosed Nuclei (%) [7]: 25% | Population Tubulin-Different-Phenotype (%) [7]: 93% | Total Cell Count [7]: 510 | Population Apoptotic (%) [8]: 11% | Population Fragmented Nuclei (%) [8]: 11% | Population Healthy Nuclei (%) [8]: 62% | Population Hoechst High Intensity Objects (%) [8]: 3% | Population Membrane Permeable-Phenotype (%) [8]: 8% | Population Mitochondria Different-Phenotype (%) [8]: 59% | Population Mitotic Cells (%) [8]: 88% | Population Normal (%) [8]: 96% | Population Pyknosed Nuclei (%) [8]: 26% | Population Tubulin-Different-Phenotype (%) [8]: 97% | Total Cell Count [8]: 1005
